Measured values as given in ChEMBL document CHEMBL2331536, “Indenoindolone derivatives as topoisomerase II-inhibiting anticancer agents” (Bioorg Med Chem Lett, 2013).
Active and inactive are the calls of the source. The calls are words filed in the database; no cut-off is given here.

Columns and labels:
[1] = system: HEK293; assay: Cytotoxicity against HEK293 cells after 48 hrs by MTT assay; type: functional; conditions: Homo sapiens, HEK293, 48 h; read-out: LC50 (the source's name)
Summary of the method: (§1)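 HEK-293 (ATCC CRL-1573) or normal monkey kidney Vero (ATCC CCL-81) cells were plated, then exposed to a range of compound concentrations for 48 h. MTT was added, and the formazan was dissolved in detergent solution and read at 570 nm. LC50 is the concentration giving 50% cell death. Data are the mean SD of three separate experiments.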

[2] = biological target: DNA topoisomerase 2-alpha (Homo sapiens) (UniProt P11388); assay: Inhibition of human topoisomerase 2alpha at 100 uM incubated for 30 mins at 37 degC by agarose-gel electrophoresis based ATP-dependent kDNA decatenation assay
Summary of the method: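 Commercial topoisomerase drug-screening kit, in vitro ATP-dependent assay. kDNA treated with hTopoIIα plus test agent or 100 µM etoposide, 37 °C, 30 min. Run on 1% agarose gel in TAE buffer; decatenated product quantified.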

[3] = biological target: T1, DNA topoisomerase 1 (Homo sapiens) (UniProt P11387); assay: Inhibition of human DNA topoisomerase 1 assessed as effect on relaxation of negatively super colied DNA at 100 uM incubated for 30 mins at 37 degC by agarose-gel electrophoresis
T1 sequence (whole entry): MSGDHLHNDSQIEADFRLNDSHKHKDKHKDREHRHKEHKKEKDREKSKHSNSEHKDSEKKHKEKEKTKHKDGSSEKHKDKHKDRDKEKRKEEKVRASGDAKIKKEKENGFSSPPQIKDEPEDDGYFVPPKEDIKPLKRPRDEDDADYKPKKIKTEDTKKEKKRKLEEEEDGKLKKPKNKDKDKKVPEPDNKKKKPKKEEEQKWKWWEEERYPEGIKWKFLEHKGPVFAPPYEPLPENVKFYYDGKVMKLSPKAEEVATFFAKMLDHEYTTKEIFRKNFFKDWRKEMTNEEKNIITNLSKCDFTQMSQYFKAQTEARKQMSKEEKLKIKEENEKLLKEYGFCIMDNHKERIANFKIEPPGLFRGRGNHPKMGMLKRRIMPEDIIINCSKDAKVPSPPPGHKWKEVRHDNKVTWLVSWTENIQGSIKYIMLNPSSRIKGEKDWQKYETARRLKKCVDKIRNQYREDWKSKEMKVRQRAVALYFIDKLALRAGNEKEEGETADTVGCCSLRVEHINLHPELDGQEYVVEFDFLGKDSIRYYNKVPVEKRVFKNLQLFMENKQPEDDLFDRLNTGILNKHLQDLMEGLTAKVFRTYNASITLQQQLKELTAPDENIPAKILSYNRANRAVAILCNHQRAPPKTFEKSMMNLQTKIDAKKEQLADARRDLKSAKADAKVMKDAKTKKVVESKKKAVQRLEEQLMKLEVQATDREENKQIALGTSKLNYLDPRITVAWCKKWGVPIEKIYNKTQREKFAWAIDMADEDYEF
Summary of the method: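 Negatively supercoiled DNA treated with human topoisomerase I plus test agent or 100 µM camptothecin, 37 °C, 30 min. Relaxation judged on 1% agarose gel electrophoresis in TAE buffer.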

[4] = system: Nucleic Acid; assay: Induction of DNA intercalation in negatively Escherichia coli super coiled small circular plasmid DNA assessed as retradation of DNA migration at 100 uM incubated for 20 mins at 37 degC by agarose-gel electrophoresis; type: nucleic-acid assay
Summary of the method: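 250 ng negatively supercoiled small circular plasmid DNA (from E. coli) incubated with test agent or ethidium bromide, 37 °C, 20 min. Products resolved on 1% agarose gel in TAE buffer.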

[5] = Cytotoxicity against african green monkey Vero cells after 48 hrs by MTT assay; type: cell-based; conditions: chlorocebus sabaeus, read-out: LC50; summary of the method: as §1

DNA topoisomerase 2-alpha (Homo sapiens), sequence (P11388 whole entry): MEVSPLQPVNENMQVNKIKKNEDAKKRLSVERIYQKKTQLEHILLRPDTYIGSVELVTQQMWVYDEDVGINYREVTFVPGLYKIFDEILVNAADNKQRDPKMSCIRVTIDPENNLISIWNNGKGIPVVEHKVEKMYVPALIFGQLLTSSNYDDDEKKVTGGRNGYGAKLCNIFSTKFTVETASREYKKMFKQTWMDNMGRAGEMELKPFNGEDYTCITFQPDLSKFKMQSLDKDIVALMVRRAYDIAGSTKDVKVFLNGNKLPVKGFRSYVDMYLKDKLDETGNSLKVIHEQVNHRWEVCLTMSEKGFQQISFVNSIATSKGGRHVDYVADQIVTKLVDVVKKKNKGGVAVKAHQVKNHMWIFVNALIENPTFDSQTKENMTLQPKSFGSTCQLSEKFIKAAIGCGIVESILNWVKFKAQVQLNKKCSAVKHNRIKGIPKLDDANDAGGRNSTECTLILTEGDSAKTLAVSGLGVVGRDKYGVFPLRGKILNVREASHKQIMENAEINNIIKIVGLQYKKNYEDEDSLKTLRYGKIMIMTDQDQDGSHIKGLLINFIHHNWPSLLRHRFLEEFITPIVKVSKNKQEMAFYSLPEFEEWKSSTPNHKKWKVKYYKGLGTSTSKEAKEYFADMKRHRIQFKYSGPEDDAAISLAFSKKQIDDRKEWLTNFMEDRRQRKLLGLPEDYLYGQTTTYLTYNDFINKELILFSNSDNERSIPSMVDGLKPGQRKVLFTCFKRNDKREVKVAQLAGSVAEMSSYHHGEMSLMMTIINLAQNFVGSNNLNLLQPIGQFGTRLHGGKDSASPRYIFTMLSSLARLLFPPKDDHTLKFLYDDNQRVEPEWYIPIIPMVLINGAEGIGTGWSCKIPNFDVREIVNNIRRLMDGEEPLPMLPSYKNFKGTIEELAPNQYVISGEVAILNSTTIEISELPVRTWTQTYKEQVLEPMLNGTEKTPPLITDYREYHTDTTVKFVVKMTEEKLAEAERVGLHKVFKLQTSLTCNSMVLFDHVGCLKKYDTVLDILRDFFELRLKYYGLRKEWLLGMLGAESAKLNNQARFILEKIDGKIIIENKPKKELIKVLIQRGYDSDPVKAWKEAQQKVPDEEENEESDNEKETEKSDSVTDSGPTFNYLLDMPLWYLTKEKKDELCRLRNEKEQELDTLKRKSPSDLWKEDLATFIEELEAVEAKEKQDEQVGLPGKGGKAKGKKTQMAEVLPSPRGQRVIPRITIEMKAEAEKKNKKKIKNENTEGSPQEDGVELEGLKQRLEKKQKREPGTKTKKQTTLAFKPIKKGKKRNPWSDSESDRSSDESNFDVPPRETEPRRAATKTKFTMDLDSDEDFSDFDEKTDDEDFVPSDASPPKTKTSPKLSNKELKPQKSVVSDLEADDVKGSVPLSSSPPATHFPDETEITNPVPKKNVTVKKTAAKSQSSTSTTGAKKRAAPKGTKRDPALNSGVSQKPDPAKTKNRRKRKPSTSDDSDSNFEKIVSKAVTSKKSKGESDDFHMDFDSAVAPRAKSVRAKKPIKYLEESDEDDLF

| SMILES | CC50 [1] [µM] | inhibition [2] | inhibition [3] | Activity [4] | CC50 at 48 h [5] [µM] |
| --- | --- | --- | --- | --- | --- |
| NC(=S)N/N=C1\c2ccccc2-c2[nH]c3ccccc3c21 | 7 | Active | inactive | inactive | 50 |
| c1ccc(Cn2c3c(c4ccccc42)/C(=N/Nc2ccccc2)c2ccccc2-3)cc1 |  | Active |  |  |  |
| O=C(N/N=C1\c2ccccc2-c2c1c1ccccc1n2Cc1ccccc1)Nc1ccccc1 |  | Active |  |  |  |
| COc1ccc2c(c1)/C(=N\Nc1ccccc1)c1c-2n(C)c2ccccc12 |  | Active |  |  |  |
| Cc1ccc(N/N=C2\c3ccccc3-c3c2c2ccccc2n3C)cc1 |  | Active |  |  |  |
| Cn1c2c(c3ccccc31)/C(=N/NC(=O)Nc1ccccc1)c1ccccc1-2 |  | Active |  |  |  |
| COc1ccc(N/N=C2/c3cc(OC)c(OC)cc3-c3c2c2ccccc2n3C)cc1 |  | Active |  |  |  |
| CC[n+]1c(-c2ccccc2)c2cc(N)ccc2c2ccc(N)cc21 |  |  |  | Active |  |
| COc1cc([C@@H]2c3cc4c(cc3[C@@H](O[C@@H]3O[C@@H]5CO[C@@H](C)O[C@H]5[C@H](O)[C@H]3O)[C@H]3COC(=O)[C@H]23)OCO4)cc(OC)c1O [ETOPOSIDE] | 17 |  |  | inactive | 29 |
| CN1c2ccccc2C2=C(O)c3ccccc3C21 (centres undefined) |  | Active |  |  |  |
| COc1ccc(N/N=C2\c3ccccc3-c3c2c2ccccc2n3Cc2ccccc2)cc1 |  | Active |  |  |  |
| COc1ccc(N/N=C2\c3ccccc3-c3c2c2ccccc2n3C)cc1 |  | Active |  |  |  |
| COc1ccc2c(c1)/C(=N\O)c1c-2n(C)c2ccccc12 | 5 | Active | inactive | inactive | 60 |
| O/N=C1\c2ccccc2-c2[nH]c3ccccc3c21 | 6 | Active | inactive | inactive | 60 |
| c1ccc(N/N=C2\c3ccccc3-c3[nH]c4ccccc4c32)cc1 |  | Active |  |  |  |
| O=c1[nH]cc(F)c(=O)[nH]1 [FLUOROURACIL] | 25 |  |  |  |  |
| COc1ccc(N/N=C2/c3cc(OC)c(OC)c(OC)c3-c3c2c2ccccc2n3C)cc1 |  | Active |  |  |  |
| Cn1c2c(c3ccccc31)/C(=N/Nc1ccccc1)c1ccccc1-2 |  | Active |  |  |  |
| COc1ccc2c(c1)C(O)c1c-2n(C)c2ccccc12 (centres undefined) | 4 | Active | inactive | inactive | 30 |
| O/N=C1\c2ccccc2-c2c1c1ccccc1n2Cc1ccccc1 |  | Active |  |  |  |
| COc1ccc2c(c1)c1c(n2C)-c2ccccc2/C1=N\Nc1ccccc1 |  | Active |  |  |  |
| COc1cc2c(c(OC)c1OC)-c1c(c3ccccc3n1C)C2O (centres undefined) | 8 | Active | inactive | inactive | 40 |
